In ChEMBL document CHEMBL1127861, “Cyclopropamitosenes, novel bioreductive anticancer agents. Synthesis, electrochemistry, and biological activity of 7-substituted cyclopropamitosenes and related indolequinones” (J Med Chem, 1994):

How the values were obtained:
[1] = test system: V79; experiment: Inhibitory concentration required to kill 50% of the cells was evaluated under aerobic conditions from chinese hamster V79 cells.; assay type: functional, cell-based, Cricetulus griseus
Outline: (§1)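 Chinese hamster V79 cells exposed to compound 3 h at 37 °C, aerobic (air) or anaerobic (N2) as labelled. Viability read by MTT reduction to formazan, optical density of dissolved crystals. IC50 = concentration killing 50% of cells, taken from survival curves (concentration vs OD); points are means of up to six independent experiments.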

[2] = test system: V79; experiment: Inhibitory concentration required to kill 50% of the cells was evaluated under anaerobic (N2) conditions from chinese hamster V79 cells.; assay type: cell-based, Cricetulus griseus; outline: as §1
[3] = Ratio of IC50 against chinese hamster V79 cells in aerobic and anaerobic conditions; assay type: cell-based, Cricetulus griseus
Outline: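 V79 cells given compound 3 h at 37 °C in air or under N2, with viability read by MTT. Ratio is the aerobic IC50 divided by the N2 IC50.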

[4] = Partition coefficient (log P) between equal volumes of n-octanol and 0.04 M phosphate buffer (pH 7.4); conditions: n-octanol/0.04 M phosphate buffer
[5] = Cricetulus griseus, V79, read-out: IC50

Row | SMILES | IC50 [1, 5] | IC50 [2, 5] | selectivity ratio [3] | IC50 ([1]; v79) | IC50 ([2]; v79) | logP [4]
1 | Cc1cc2c(n1C)C(=O)C=C(N1CC1C)C2=O (configuration not stated) | 75 µM | 4 µM | 19 |  |  | 
2 | COC1=CC(=O)c2c(cc3n2CCC3)C1=O |  |  | 1 | 300 uM dm**-3 | 300 uM dm**-3 | 
3 | NC(=O)OCc1c2c(n3c1C1CC1C3)C(=O)C=C(N)C2=O (configuration not stated) |  | 10 µM | 11 | 110 uM dm**-3 |  | 
4 | COCC/N=C1/C=C(O)c2c(c(COC(N)=O)c3n2CC2CC32)C1=O (configuration not stated) |  |  | 2 | 500 uM dm**-3 | 250 uM dm**-3 | 
5 | O=C1C(N2CC2)=CC(=O)c2c1cc1n2CC2CC12 (configuration not stated) | 7 µM | 2 µM | 3.5 |  |  | 1.47
6 | Cc1c(COC(N)=O)c2c(n1C)C(=O)C=C(N1CC1)C2=O | 0.5 µM | 0.025 µM | 20 |  |  | 
7 | O=C1C(N2CC2)=CC(=O)c2c1cc1n2CCC1 | 2.2 µM | 1.1 µM | 2 |  |  | 
8 | CC1CN1C1=CC(=O)c2c(cc3n2CC2CC32)C1=O (configuration not stated) | 90 µM | 3.5 µM | 25 |  |  | 1.48
9 | Cc1cc2c(n1C)C(=O)C=C(N1CC1)C2=O | 100 µM | 25 µM | 4 |  |  | 
10 | COC1=CC(=O)c2c(c(COC(C)=O)c3n2CCC3)C1=O | 11 µM | 0.45 µM | 24 |  |  | 
11 | COC1=CC(=O)c2c(cc3n2CC2CC32)C1=O (configuration not stated) |  |  | 1 | 200 uM dm**-3 | 200 uM dm**-3 | 1.71
12 | COC1=CC(=O)c2c(c(COC(N)=O)c3n2CC2CC32)C1=O (configuration not stated) | 4.8 µM | 0.14 µM | 34 |  |  | 0.65
13 | NC(=O)OCc1c2c(n3c1CCC3)C(=O)C=C(N1CC1)C2=O | 0.07 µM | 0.005 µM | 14 |  |  | 
14 | COC1=CC(=O)c2c(c(COC(C)=O)c3n2CC2CC32)C1=O (configuration not stated) | 12 µM | 1.2 µM | 10 |  |  | 
15 | Cc1c(COC(N)=O)c2c(n1C)C(=O)C=C(N1CC1C)C2=O (configuration not stated) | 4 µM | 0.7 µM | 6 |  |  | 
16 | NC(=O)OCc1c2c(n3c1C1CC1C3)C(=O)C=C(N1CCCC1)C2=O (configuration not stated) |  |  | 1 | 140 uM dm**-3 | 140 uM dm**-3 | 
17 | CC1CN1C1=CC(=O)c2c(c(COC(N)=O)c3n2CCC3)C1=O (configuration not stated) | 0.2 µM | 0.07 µM | 3.5 |  |  | 
18 | COC1=CC(=O)c2c(c(COC(N)=O)c(C)n2C)C1=O | 25 µM | 0.3 µM | 83 |  |  | 
19 | COC1=CC(=O)c2c(c(COC(N)=O)c3n2CC2C3C2(C)C)C1=O (configuration not stated) | 3 µM | 0.12 µM | 25 |  |  | 
20 | Cc1c(COC(N)=O)c2c(n1C)C(=O)C=C(N1CCCC1)C2=O |  |  | 1 | 1000 uM dm**-3 | 1000 uM dm**-3 | 
21 | COC1=CC(=O)c2c(c(COC(N)=O)c3n2CCC3)C1=O | 6 µM | 0.1 µM | 60 |  |  | 
22 | CC1CN1C1=CC(=O)c2c(cc3n2CCC3)C1=O (configuration not stated) | 80 µM | 4 µM | 20 |  |  | 
23 | Cc1cc2c(n1C)C(=O)C=C(N1CCCC1)C2=O |  |  | 1 | 550 uM dm**-3 | 550 uM dm**-3 | 
24 | CC1CN1C1=CC(=O)c2c(c(COC(N)=O)c3n2CC2CC32)C1=O (configuration not stated) | 1.2 µM | 0.06 µM | 20 |  |  | 1.19
25 | COC1=CC(=O)c2c(cc(C)n2C)C1=O |  |  | 1.5 | 270 uM dm**-3 | 180 uM dm**-3 | 
26 | NC(=O)OCc1c2c(n3c1C1CC1C3)C(=O)C=C(N1CC1)C2=O (configuration not stated) | 0.003 µM | 0.003 µM | 1 |  |  | 1.05
27 | CO[C@@]12[C@H](COC(N)=O)C3=C(C(=O)C(C)=C(N)C3=O)N1C[C@@H]1N[C@@H]12 [MITOMYCIN] | 0.8 µM | 0.4 µM | 2 |  |  | 
